Published values collected from several papers.
Protocols differ between the studies behind these lines.
Target: Mitogen-activated protein kinase kinase kinase 11 (MAP3K11, Homo sapiens, UniProt Q16584)

With `Cc1cnn2ncc(-c3ccnc(N(C)C)n3)c2c1` the remaining binding was 100% (binding; 1 µM).
`c1cncc(-c2cccc(Nc3nccc(NC4CCCCC4)n3)c2)c1` gave a remaining binding of 30% (binding, competition with immobilised ligand; 10 µM).
`O=C(c1ccc(Nc2ncc(Cl)c(-c3cc4ccccc4s3)n2)cc1)N1CCC(N2CCCC2)CC1` gave a remaining binding of 11% (binding, competition with immobilised ligand; 1 µM).
For `COc1cccc(CNC(=O)c2nc3scc(COCc4ccc(C(=O)O)cc4)c3c(=O)[nH]2)c1`, the remaining binding was 100% (cell-free assay, competition with immobilised ligand; 1 µM).
`FC(F)(F)Oc1cccc(-c2cnc3ccc(-c4ccncc4)nn23)c1` has a remaining binding of 95% (cell-free assay, competition with immobilised ligand; 5 µM).
`N[C@H]1CCN(c2nccc(-c3cnn4ncccc34)n2)C1` has a remaining binding of 85% (binding; 1 µM).
For `Cc1c(NC(=O)c2cc(C(N)=O)nc3cc(F)ccc23)c(C(F)(F)F)nn1Cc1ccc(C#N)cc1`, the remaining binding was 100% (cell-free assay, competition with immobilised ligand; 1 µM).
With `O=C(NCCCN1CCOCC1)c1ccc(Nc2ncc(Cl)c(-c3ccc(Cl)s3)n2)cc1` the remaining binding was 13% (binding, competition with immobilised ligand; 1 µM).
`C[C@@H]1CN(c2cc(-c3nn(C)c4ccc(OC5(C)CC5)cc34)ncn2)C[C@H](C)O1` has a remaining binding of 100% (cell-free assay, competition with immobilised ligand; 1 µM).
For `CN(C)c1ncc(F)c(-c2cnn3ncccc23)n1`, the remaining binding was 88% (binding; 1 µM).
`O=C(Nc1c[nH]nc1C(=O)NC1CCNCC1)c1cc(F)cc(F)c1` has a remaining binding of 99% (binding, competition with immobilised ligand; 1 µM).
The remaining binding of `CN(C)c1nccc(-c2cnc3ncccn23)n1` is reported as 88% (binding; 1 µM).
The remaining binding of `COc1cnc(Nc2cccc(S(N)(=O)=O)c2)nc1N1CCN(c2ccccc2)CC1` is reported as 76% (binding, competition with immobilised ligand; 1 µM).
The remaining binding of `CN1CCN(c2cnc3c(C4CCN(C(=O)c5ccc(OC(F)(F)F)cc5N)CC4)ncnc3c2)CC1` is reported as 100% (cell-free assay, competition with immobilised ligand; 1 µM).
`CCN1CCN(Cc2ccc(C(=O)Nc3ccc(C)c(Oc4ccc5c(c4)CC(=O)N5)c3)cc2C(F)(F)F)CC1` gave a remaining binding of 100% (binding, competition with immobilised ligand; 1 µM).
`CN(C)c1nccc(-c2cnn3ncccc23)n1` gave a remaining binding of 98% (binding; 1 µM).
`Cn1cc(Cl)c2c(Oc3c(F)cc(Nc4cc(Cl)nc(N)n4)cc3F)ccnc21` gave a remaining binding of 100% (cell-free assay, competition with immobilised ligand; 0.1 µM).
The remaining binding of `C[C@@H]1CCN(c2nccc(-c3cnn4ncccc34)n2)C1` is reported as 100% (binding; 1 µM).
For `FC(F)(F)c1ccc2c(c1)nc(-c1cccnc1)n2C1CC1`, the remaining binding was 100% (cell-free assay, competition with immobilised ligand; 1 µM).
`Cc1cnc(Nc2ccc(C(=O)N3CCC(N4CCCC4)CC3)cc2)nc1-c1cc2ccccc2s1` gave a remaining binding of 13% (binding, competition with immobilised ligand; 1 µM).
